Data on five compounds can be found in ChEMBL document CHEMBL1933026, “Synthesis and biological evaluation of molecular probes based on the 9-methylstreptimidone derivative DTCM-glutarimide” (Bioorg Med Chem Lett, 2012).

≈ marks a conversion by molar mass, not a printed value. Calls of active or inactive are those of the source. The rule behind the calls is not given here.

Data set [1] is described as follows: (§1) Cytotoxicity against LPS-induced mouse RAW264.7 cells treated 2 hrs before LPS challenge measured after 20 hrs by MTT assay. The settings on record: mouse, LPS-induced RAW264.7 cells; read-out: ED50. The class given is cell-based. Put shortly:
(§2)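 RAW264.7 cells seeded at 1 × 10⁵ cells/ml and treated the next day with compound for 2 h, followed by LPS for 20 h. MTT solution then added and cells held 4 h at 37 °C in 5% CO₂. Viability read as absorbance at 570 nm.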

Data set [2] deals with RAW264.7. The experiment in a line: Antiinflammatory activity in mouse RAW264.7 cells assessed as inhibition of LPS-induced NO production treated for 2 hrs before LPS challenge measured after 20 hrs by Griess method. The class given is functional, cell-based. Put shortly: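 RAW264.7 macrophages grown in DMEM with 10% FBS, seeded at 1 × 10⁵ cells/ml and used next day. Pretreated with compound 2 h, then stimulated with LPS […] for 20 h. Nitrite in the medium read with Griess reagent.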

Data set [3] has as its system RAW264.7. The experiment in a line: Inhibition of LPS-induced NF-kappaB activation in mouse RAW264.7 cells at 3 ug/ml treated 2 hrs before LPS challenge measured after 30 mins by electrophoretic mobility shift assay. The class given is cell-based. Put shortly: (§3)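 RAW264.7 cells pretreated 2 h, then stimulated with LPS for 30 min. Nuclear extracts prepared by the Andrews–Faller method. 5 µg protein incubated 20 min at RT with poly(dI-dC) and a ³²P-labelled NF-κB oligonucleotide in Tris-HCl pH 7.0 buffer with NaCl, EDTA, DTT, glycerol and NP-40. Complexes resolved on a 4% native polyacrylamide gel in TBE.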
In general terms: A gel shift assay detects complexes by their altered migration in electrophoresis.

In data set [4] the test system is RAW264.7. Described as §1. The class given is cell-based. The settings on record: Mus musculus, RAW264.7. The gist of the method:
as §2

Data set [5] concerns RAW264.7. The experiment in a line: Antiinflammatory activity in mouse RAW264.7 cells assessed as inhibition of LPS-induced iNOS expression at 1 to 10 ug/ml treated 2 hrs before LPS challenge measured after 24 hrs by Western blotting. It counts as functional, cell-based. Put shortly: (§4)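 RAW264.7 cells in DMEM with 10% FBS. Incubated with or without compound for 2 h, then stimulated with LPS 1 µg/ml for 24 h. Total cell lysates analysed for iNOS protein by Western blotting.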
In general terms: A western blot detects proteins with antibodies after separation by electrophoresis.

Data set [6] has as its system RAW264.7. The experiment in a line: Inhibition of LPS-induced NF-kappaB activation in mouse RAW264.7 cells at 10 ug/ml treated 2 hrs before LPS challenge measured after 30 mins by electrophoretic mobility shift assay. It counts as cell-based. The gist of the method: as §3
Data set [7] concerns RAW264.7. The experiment in a line: Antiinflammatory activity in mouse RAW264.7 cells assessed as inhibition of LPS-induced iNOS expression at 0.3 to 3 ug/ml treated 2 hrs before LPS challenge measured after 24 hrs by Western blotting. The class given is functional, cell-based. Put shortly: as §4

Turning to `O=C(CCCC[C@@H]1SC[C@@H]2NC(=O)N[C@@H]21)NCCCCCCCCCCCCNC(=O)CC1CC(=O)NC(=O)C1`, the CC50 at 20 h in data set [1] was greater than 30 µg/mL. Also, the IC50 (as a rule, the midpoint of a concentration-inhibition curve) in the data set on RAW264.7 [2] was greater than 30 µg/mL.

Take `[N-]=[N+]=Nc1ccc(C(=O)NCCCCCCCCCCCCSC(=O)CC2CC(=O)NC(=O)C2)cc1`: the inhibition entry in the data set on RAW264.7 [3] and in the data set on RAW264.7 [6] was “inactive” each time. Also, the IC50 with RAW264.7 [4] was greater than 30 µg/mL; in the data set on RAW264.7 [2] it was 4.5 µg/mL (≈ 8.73 µM). Moreover, the CC50 at 20 h in data set [1] was greater than 30 µg/mL. For the same compound, the inhibition entry in the data set on RAW264.7 [5] is “Active”.

With `O=C(CCCC[C@@H]1SC[C@@H]2NC(=O)N[C@@H]21)NCCSC(=O)CC1CC(=O)NC(=O)C1`, the CC50 at 20 h in data set [1] was greater than 30 µg/mL. Besides, the IC50 with RAW264.7 [2] is greater than 30 µg/mL.

`O=C(CCCC[C@@H]1SC[C@@H]2NC(=O)N[C@@H]21)NCCCCCCCCCCCCSC(=O)CC1CC(=O)NC(=O)C1`: the inhibition result with RAW264.7 [3] and in the data set on RAW264.7 [6] was “inactive” each time. Further, the IC50 in the data set with RAW264.7 [4] was greater than 30 µg/mL; in the data set with RAW264.7 [2] it was 5 µg/mL (≈ 8.38 µM). Besides, in data set [1], the CC50 at 20 h is greater than 30 µg/mL. For the same compound, in the data set on RAW264.7 [5], the inhibition entry was “Active”.

For `CCCCCCCCCCCCSC(=O)CC1CC(=O)NC(=O)C1`, the inhibition result with RAW264.7 [3] and with RAW264.7 [6] was “inactive” throughout. In addition, the inhibition result with RAW264.7 [7] is “Active”.
